Measured values reported in ChEMBL document CHEMBL2176911 (J Med Chem, 2012).
Activity calls are given as the source filed them. The rule behind the calls is not given here.

Assays:
[1] = tested on: HT-22; experiment: Neuroprotective activity against glutamate-induced toxicity in mouse HT22 cells at 10 to 20 uM up to 48 hrs by MTS assay; type: functional, cell-based
[2] = target: T1, Glycogen synthase kinase-3 alpha (Homo sapiens, UniProt P49840); experiment: Inhibition of human recombinant GSK3alpha expressed in insect cells using YRRAAVPPSPSLSRHSSPHQ-phosphoS-EDEEE as substrate and [gamma33P]ATP after 30 mins by scintillation counting
[3] = target: Dual specificity tyrosine-phosphorylation-regulated kinase 1A (Rattus norvegicus) (UniProt Q63470); experiment: Inhibition of DYRK1A in CD Sprague-Dawley rat brain assessed as inhibition of human APP-induced neurodegeneration after 3 hrs by fluorescence microscopic analysis
[4] = target: STE20-like serine/threonine-protein kinase (Mus musculus, UniProt O54988); experiment: Binding affinity to SLK1 in mouse brain homogenate after 3 hrs by competition affinity chromatographic analysis; type: tissue-based
Summary of the method: (§1)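 Mouse brain lysate applied to a KinAffinity matrix of mixed immobilized broad-spectrum kinase inhibitors at highest loading density, with increasing concentrations of free inhibitor added. […] Separate titrations of the immobilized ligands gave BC50 values.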

[5] = target: T2, Dual specificity tyrosine-phosphorylation-regulated kinase 4 (Homo sapiens, UniProt Q9NR20); experiment: Inhibition of human recombinant GST-tagged DYRK4 expressed in Escherichia coli using GRSRSRSRSRSR as substrate and [gamma33P]ATP after 30 mins by scintillation counting
T2 sequence (Q9NR20 whole entry): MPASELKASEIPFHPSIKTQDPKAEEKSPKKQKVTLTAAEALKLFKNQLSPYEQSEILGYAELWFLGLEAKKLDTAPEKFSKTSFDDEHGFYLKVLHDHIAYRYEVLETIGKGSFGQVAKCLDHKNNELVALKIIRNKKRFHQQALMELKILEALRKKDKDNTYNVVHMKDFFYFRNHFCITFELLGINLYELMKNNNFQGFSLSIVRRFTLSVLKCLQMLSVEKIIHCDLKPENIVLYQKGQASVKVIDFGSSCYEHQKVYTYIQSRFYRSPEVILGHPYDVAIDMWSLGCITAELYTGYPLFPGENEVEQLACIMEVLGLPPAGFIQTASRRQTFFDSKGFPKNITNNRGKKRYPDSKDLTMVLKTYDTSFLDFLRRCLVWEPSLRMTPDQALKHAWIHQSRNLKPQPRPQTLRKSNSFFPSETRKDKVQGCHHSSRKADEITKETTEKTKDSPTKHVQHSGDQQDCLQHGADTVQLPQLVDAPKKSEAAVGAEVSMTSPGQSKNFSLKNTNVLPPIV

[6] = target: T3, Dual specificity tyrosine-phosphorylation-regulated kinase 2 (Homo sapiens) (UniProt Q92630); experiment: Inhibition of human recombinant GST-tagged DYRK2 expressed in Escherichia coli using KKISGRLSPIMTEQ as substrate at 10 uM after 30 mins
T3 sequence (whole entry): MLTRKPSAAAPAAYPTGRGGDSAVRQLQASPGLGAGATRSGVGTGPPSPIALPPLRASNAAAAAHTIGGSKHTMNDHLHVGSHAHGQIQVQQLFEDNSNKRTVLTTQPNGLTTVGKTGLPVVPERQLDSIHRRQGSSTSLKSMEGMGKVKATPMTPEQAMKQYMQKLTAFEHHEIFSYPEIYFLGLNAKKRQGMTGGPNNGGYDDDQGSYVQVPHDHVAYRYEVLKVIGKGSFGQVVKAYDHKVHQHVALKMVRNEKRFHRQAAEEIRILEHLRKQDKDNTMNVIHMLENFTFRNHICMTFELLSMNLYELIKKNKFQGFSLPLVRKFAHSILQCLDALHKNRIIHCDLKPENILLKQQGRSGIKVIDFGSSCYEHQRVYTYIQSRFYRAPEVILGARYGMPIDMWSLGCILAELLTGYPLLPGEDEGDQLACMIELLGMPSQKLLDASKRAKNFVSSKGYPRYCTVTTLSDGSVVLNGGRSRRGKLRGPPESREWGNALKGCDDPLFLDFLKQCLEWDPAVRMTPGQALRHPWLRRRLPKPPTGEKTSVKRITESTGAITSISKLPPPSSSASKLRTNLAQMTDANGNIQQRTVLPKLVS

[7] = tested on: HT-22; experiment: Binding affinity to GSK3beta2 in mouse HT22 cell lysate by Western blot analysis; type: cell-free
Summary of the method: (§2)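 Bead pull-down from HT22 cell or mouse brain extracts, with ethanolamine beads lacking ligand as control. Specificity was tested by adding excess free inhibitor to the extracts before binding.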

[8] = Inhibition of CK2 at 1 uM after 30 mins
[9] = target: Dual specificity tyrosine-phosphorylation-regulated kinase 1A (Mus musculus) (UniProt Q61214); experiment: Inhibition of DYRK1A in mouse HT22 cells at 10 uM after 4 hrs; type: cell-based; details: HT-22
[10] = target: Casein kinase II subunit alpha (Mus musculus, UniProt Q60737); experiment: Binding affinity to CSNK2A1 in mouse brain homogenate after 3 hrs by competition affinity chromatographic analysis; type: tissue-based; summary of the method: as §1
[11] = target: Cyclin-dependent kinase 2/cyclin A (Homo sapiens, UniProt P24941); experiment: Inhibition of CDK2/cyclin A using [gamma33P]ATP after 30 mins by scintillation counting; type: protein-complex assay
Summary of the method: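 Panel of purified kinases (recombinant from several species plus native enzymes), each assayed radiometrically over a range of inhibitor concentrations; IC50 in μM calculated from the dose-response curves.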

[12] = target: Casein kinase II subunit alpha' (Mus musculus, UniProt O54833); experiment: Binding affinity to CSNK2A2 in mouse brain homogenate after 3 hrs by competition affinity chromatographic analysis; type: tissue-based; summary of the method: as §1
[13] = target: Casein kinase II subunit beta (Mus musculus) (UniProt P67871); experiment: Binding affinity to CK2 beta subunit in mouse brain homogenate by Western blot analysis; type: tissue-based; summary of the method: as §2
[14] = target: Casein kinase II subunit alpha' (Mus musculus) (UniProt O54833); experiment: Binding affinity to CK2 alpha' subunit in mouse HT22 cell lysate by Western blot analysis; type: cell-free; details: HT-22; summary of the method: as §2
[15] = target: Dual specificity protein kinase CLK4 (Homo sapiens, UniProt Q9HAZ1); experiment: Binding affinity to CLK4
[16] = tested on: HT-22; experiment: Neuroprotective activity against glutamate-induced toxicity in mouse HT22 cells after 24 hrs by MTS assay; type: functional, cell-based
[17] = Binding affinity to casein kinase 2
[18] = target: T1, Glycogen synthase kinase-3 alpha; experiment: Binding affinity to GSK3A
[19] = species on record: Mus musculus; experiment: Binding affinity to GSK3beta1 in mouse brain homogenate by Western blot analysis; type: tissue-based; summary of the method: as §2
[20] = target: Dual specificity tyrosine-phosphorylation-regulated kinase 1A (Homo sapiens) (UniProt Q13627); experiment: Inhibition of human recombinant GST-tagged DYRK1A expressed in Escherichia coli using KKISGRLSPIMTEQ as substrate at 1 uM after 30 mins
[21] = target: Glycogen synthase kinase-3 alpha (Mus musculus, UniProt Q2NL51); experiment: Binding affinity to GSK3A in mouse brain homogenate after 3 hrs by competition affinity chromatographic analysis; type: tissue-based; summary of the method: as §1
[22] = target: 1-phosphatidylinositol 3-phosphate 5-kinase (Mus musculus, UniProt Q9Z1T6); experiment: Binding affinity to phosphatidylinositol-3-phosphate 5-kinase type 3 in mouse brain homogenate after 3 hrs by competition affinity chromatographic analysis; type: tissue-based; summary of the method: as §1
[23] = tested on: Brain; experiment: Toxicity against CD Sprague-Dawley rat brain expressing human APP at 0.03 to 3 uM after 3 hrs by fluorescence microscopic analysis; type: tissue-based; details: in vivo
[24] = tested on: HT-22; experiment: Binding affinity to GSK3beta1 in mouse HT22 cell lysate by Western blot analysis; type: cell-free; summary of the method: as §2

O=C1NC(Nc2ccccc2)=N/C1=C\c1ccc2c(c1)OCO2
Activity [1]: Active
IC50 [2]: 210 nM
inhibition [3]: Dose-dependent effect
Kd(free) [4]: 21 nM
IC50 [5]: 520 nM
inhibition [6]: Active
Activity [7]: Active
inhibition [8]: Active
inhibition [9]: Active
Kd(free) [10]: 326 nM
IC50 [11]: > 30000 nM
Kd(free) [12]: 574 nM
Activity [13]: Active
Activity [14]: Active
Kd [15]: 70 nM
Activity [16]: Dose-dependent effect
Activity [17]: Active
Kd [18]: 550 nM
Activity [19]: Active
inhibition [20]: Active
Kd(free) [21]: 3274 nM
Kd(free) [22]: 6010 nM
Activity [23]: Non-toxic
Activity [24]: Active
